In ChEMBL document CHEMBL4725349, “Discovery of First-in-Class Protein Arginine Methyltransferase 5 (PRMT5) Degraders” (J Med Chem, 2020):
Each block holds one compound with its values, some of them ahead of it. Active and inactive are the calls of the source. The rule behind the calls is not given here.

Columns and labels:
HeLa = experiment: Antiproliferative activity against human HeLa cells assessed as reduction in cell viability at 0.1 to 10 uM supplemented with fresh medium containing compound every other day for 6 days by CellTiter-Glo assay; type: functional, cell-based; conditions: dose microM 0.1-10, time 6.0 day
Method in brief: (§1)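 HeLa, A549 and A172 grown in DMEM + 10% FBS; Jurkat in RPMI 1640 + 10% FBS; all at 37 °C, 5% CO2. Cells seeded, then treated 6 d with test agent, medium plus compound renewed every other day. Viability read by CellTiter-Glo and normalized to DMSO-treated cells; mean ± SD, n = 3.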

[1] = molecular target: T1, von Hippel-Lindau disease tumor suppressor/Protein arginine N-methyltransferase 5 (Homo sapiens, UniProt O14744+P40337); experiment: Induction of VHL-mediated PRMT5 degradation in human MCF7 cells at 5 uM incubated for 6 days by Western blot analysis; type: cell-based; conditions: time 6.0 day
Method in brief: (§2)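 MCF-7 cells treated 6 d (0.2, 1 and 5 μM for initial screen, or indicated concentrations). RIPA lysates immunoblotted for PRMT5. Band intensity quantified by densitometry to derive DC50 and Dmax as mean ± SD from three independent experiments; screening blots representative of at least two.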

Jurkat = experiment: Antiproliferative activity against human Jurkat cells assessed as reduction in cell viability at 0.1 to 10 uM supplemented with fresh medium containing compound every other day for 6 days by CellTiter-Glo assay; type: functional, cell-based; conditions: dose microM 0.1-10, time 6.0 day; method in brief: as §1
A549 = experiment: Antiproliferative activity against human A549 cells assessed as reduction in cell viability at 0.1 to 10 uM supplemented with fresh medium containing compound every other day for 6 days by CellTiter-Glo assay; type: functional, cell-based; conditions: dose microM 0.1-10, time 6.0 day; method in brief: as §1
A 172 = experiment: Antiproliferative activity against human A172 cells assessed as reduction in cell viability at 0.1 to 10 uM supplemented with fresh medium containing compound every other day for 6 days by CellTiter-Glo assay; type: functional, cell-based; conditions: dose microM 0.1-10, time 6.0 day; method in brief: as §1
[2] = molecular target: T1, von Hippel-Lindau disease tumor suppressor/Protein arginine N-methyltransferase 5; experiment: Induction of VHL-mediated PRMT5 degradation in human MCF7 cells assessed as reduction in SDMA level incubated for 6 days by Western blot analysis; type: cell-based; conditions: dose microM 0.1-3, time 6.0 day
Method in brief: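 SDMA read-out: MCF-7 cells given 0.1, 0.3, 1 or 3.0 μM for 6 d; global symmetric dimethylarginine detected on western blot with anti-SDMA antibody.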

MCF7 = experiment: Antiproliferative activity against human MCF7 cells at 0.1 to 10 uM incubated for 6 days by CellTiter-Glo assay; type: functional, cell-based; conditions: dose microM 0.1-10, time 6.0 day
Method in brief: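 MCF-7 in DMEM + 10% FBS at 37 °C, 5% CO2. Cells exposed to graded concentrations for 6 d, medium with compound refreshed every other day. CellTiter-Glo luminescence, expressed as viability relative to DMSO control; mean ± SD, n = 3.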

[3] = molecular target: PRMT5/MEP50 complex (Homo sapiens) (UniProt O14744+Q9BQA1); experiment: Inhibition of human PRMT5/MEP50 assessed as reduction in methyltransferase activity at 5 uM using histone 4 peptide as substrate in presence of [3H]SAM incubated for 30 mins; type: protein-complex assay
[4] = molecular target: T1, von Hippel-Lindau disease tumor suppressor/Protein arginine N-methyltransferase 5; experiment: Induction of VHL-mediated PRMT5 degradation in human MCF7 cells at 0.2 to 5 uM incubated for 6 days by Western blot analysis; type: cell-based; conditions: dose microM 0.2-5, time 6.0 day; method in brief: as §2
[5] = molecular target: T1, von Hippel-Lindau disease tumor suppressor/Protein arginine N-methyltransferase 5; experiment: Induction of VHL-mediated PRMT5 degradation in human MCF7 cells at 1 to 5 uM incubated for 6 days by Western blot analysis; type: cell-based; conditions: dose microM 1-5, time 6.0 day; method in brief: as §2

T1 sequence (O14744 whole entry, looked up): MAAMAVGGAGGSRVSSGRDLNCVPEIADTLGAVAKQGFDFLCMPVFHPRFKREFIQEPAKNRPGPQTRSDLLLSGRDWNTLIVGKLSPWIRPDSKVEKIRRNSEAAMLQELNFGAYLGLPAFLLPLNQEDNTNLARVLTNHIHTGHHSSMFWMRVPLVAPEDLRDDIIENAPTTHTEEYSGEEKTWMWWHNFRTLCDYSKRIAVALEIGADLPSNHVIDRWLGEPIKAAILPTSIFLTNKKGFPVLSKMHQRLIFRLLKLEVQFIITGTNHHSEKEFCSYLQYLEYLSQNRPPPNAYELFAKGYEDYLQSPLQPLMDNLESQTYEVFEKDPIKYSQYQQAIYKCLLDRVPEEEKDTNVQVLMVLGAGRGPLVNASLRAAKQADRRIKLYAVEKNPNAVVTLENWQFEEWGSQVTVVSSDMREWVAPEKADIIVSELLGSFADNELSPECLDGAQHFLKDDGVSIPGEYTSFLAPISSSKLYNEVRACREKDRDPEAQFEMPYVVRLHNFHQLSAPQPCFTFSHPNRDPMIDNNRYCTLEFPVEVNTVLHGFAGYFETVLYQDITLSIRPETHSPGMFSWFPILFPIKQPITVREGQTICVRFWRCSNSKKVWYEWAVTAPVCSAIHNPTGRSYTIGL
T1 sequence (P40337 whole entry, looked up): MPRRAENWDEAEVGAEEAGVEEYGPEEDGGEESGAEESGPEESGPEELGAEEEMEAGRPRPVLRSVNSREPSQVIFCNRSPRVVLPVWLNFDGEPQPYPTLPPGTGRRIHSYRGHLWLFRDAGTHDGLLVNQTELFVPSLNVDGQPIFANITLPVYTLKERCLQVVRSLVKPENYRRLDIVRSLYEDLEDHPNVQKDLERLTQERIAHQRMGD

Activity [1]: inactive
inhibition [3]: 58%
SMILES: Cc1ncsc1-c1ccc([C@H](C)NC(=O)[C@@H]2C[C@@H](O)CN2C(=O)[C@@H](NC(=O)COCCOCCOCCOCCOCC(=O)N2CC(Nc3cc(C(=O)NC[C@H](O)CN4CCCCC4)ncn3)C2)C(C)(C)C)cc1
Activity (MCF7): inactive

Activity [4]: inactive
SMILES: Cc1ncsc1-c1ccc(CNC(=O)[C@@H]2C[C@@H](O)CN2C(=O)[C@@H](NC(=O)CCCCCCCCCC(=O)N2CC(Nc3cc(C(=O)NC[C@H](O)CN4CCc5ccccc5C4)ncn3)C2)C(C)(C)C)cc1

Continued, compound first:

SMILES: O=C(NC[C@H](O)CN1CCc2ccccc2C1)c1cc(NC2COC2)ncn1
Activity (HeLa): Active
Activity [1]: inactive
Activity (Jurkat): Active
Activity (A549): Active
Activity (A 172): Active
Activity [2]: Dose-dependent effect

SMILES: Cc1ncsc1-c1ccc(CNC(=O)[C@@H]2C[C@@H](O)CN2C(=O)[C@@H](NC(=O)CCOCCOCCC(=O)N2CC(Nc3cc(C(=O)NC[C@H](O)CN4CCc5ccccc5C4)ncn3)C2)C(C)(C)C)cc1
Activity [4]: inactive

SMILES: Cc1ncsc1-c1ccc(CNC(=O)[C@@H]2C[C@@H](O)CN2C(=O)[C@@H](NC(=O)COCCOCCOCCOCCOCC(=O)N2CC(Nc3cc(C(=O)NC[C@H](O)CN4CCc5ccccc5C4)ncn3)C2)C(C)(C)C)cc1
Activity [5]: Active
